Two compounds from ChEMBL document CHEMBL2177098, “Synthesis and evaluation of novel ¹⁸F labeled 2-pyridinylbenzoxazole and 2-pyridinylbenzothiazole derivatives as ligands for positron emission tomography (PET) imaging of β-amyloid plaques” (J Med Chem, 2012) can be followed below.

Each structure is given as a SMILES string. The source made the active and inactive calls. The rule behind the calls is not given here.

In assay [1] the target is Amyloid-beta precursor protein (Homo sapiens) (UniProt P05067). In words: Binding affinity to amyloid beta plaques in Alzheimer patient brain at 370 KBq/100 ul after 1 hr by autoradiographic analysis. The conditions noted are these: tested as the 18F-labelled form.
Sequence of Amyloid-beta precursor protein (Homo sapiens) (P05067 whole entry): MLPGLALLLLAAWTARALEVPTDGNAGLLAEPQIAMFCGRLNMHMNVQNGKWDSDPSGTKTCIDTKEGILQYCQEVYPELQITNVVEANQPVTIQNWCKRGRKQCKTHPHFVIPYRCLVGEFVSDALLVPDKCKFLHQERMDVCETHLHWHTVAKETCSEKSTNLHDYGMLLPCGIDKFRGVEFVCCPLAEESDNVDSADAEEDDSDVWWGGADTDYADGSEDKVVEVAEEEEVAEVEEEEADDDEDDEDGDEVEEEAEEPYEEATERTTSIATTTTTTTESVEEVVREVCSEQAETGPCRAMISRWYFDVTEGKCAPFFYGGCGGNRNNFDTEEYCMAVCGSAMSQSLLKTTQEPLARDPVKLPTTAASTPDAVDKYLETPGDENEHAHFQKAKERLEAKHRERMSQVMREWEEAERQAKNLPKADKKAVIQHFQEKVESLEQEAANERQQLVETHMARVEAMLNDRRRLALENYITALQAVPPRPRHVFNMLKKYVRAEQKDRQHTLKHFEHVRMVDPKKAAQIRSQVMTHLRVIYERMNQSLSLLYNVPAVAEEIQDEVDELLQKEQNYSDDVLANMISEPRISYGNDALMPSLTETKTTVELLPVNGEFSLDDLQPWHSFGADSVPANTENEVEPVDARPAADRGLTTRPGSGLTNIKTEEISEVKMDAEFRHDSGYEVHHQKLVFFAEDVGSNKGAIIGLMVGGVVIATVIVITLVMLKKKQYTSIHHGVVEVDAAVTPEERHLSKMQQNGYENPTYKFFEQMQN
Assay [2] can be described thus: Displacement of [125I]-IMPY from amyloid beta (1 to 42) fibrils after 2 hrs by gamma-counting analysis. The method, boiled down: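 Competition binding with aggregated Aβ1-42 fibrils and [125I]IMPY (60000−100000 cpm/100 μL) in 0.05% BSA (1 mL total); inhibitors 10⁻⁴−10^−8.5 M in ethanol. Incubated 37 °C for 2 h, then GF/B vacuum filtration with PBS (0.02 M, pH 7.4) washes and γ counting. Three repeats; IC50 converted to Ki by Cheng−Prusoff.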

Assay [3] is filed under the species Mus musculus. In words: Binding affinity to amyloid beta plaques in transgenic C57BL6 mouse cortex expressing APP Swedish mutant/PSEN1 at 370 KBq/100 ul after 1 hr by autoradiographic analysis. The conditions noted are these: tested as the 18F-labelled form. The essentials:
(§1)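 Paraffin brain sections from 12-month-old Tg mice (C57BL6, APPswe/PSEN1) and age-matched controls, deparaffinized through xylene and graded ethanol, then PBS (0.2 M, pH 7.4) 30 min. Incubated with 18F tracer (370 KBq per 100 μL) 1 h at room temperature, washed in 40% EtOH, rinsed in water, then phosphor plate exposure 2 h. The same sections were afterwards stained with 0.125% thioflavin S in 10% EtOH for 3 min and washed in 40% EtOH.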

Assay [4] is filed under the species Mus musculus. The experiment in a line: Binding affinity to amyloid beta plaques in transgenic C57BL6 mouse hippocampus expressing APP Swedish mutant/PSEN1 at 370 KBq/100 ul after 1 hr by autoradiographic analysis. Type of assay: tissue-based. The conditions noted are these: tested as the 18F-labelled form. The essentials:
as §1

Assay [5] is filed under the species Mus musculus. In words: Binding affinity to amyloid beta plaques in transgenic C57BL6 mouse cortex expressing APP Swedish mutant/PSEN1 at 370 KBq/100 ul after 1 hr by thioflavinS-staining method. The conditions noted are these: tested as the 18F-labelled form. The essentials: as §1
The species entered for assay [6] is Mus musculus. The experiment in a line: Binding affinity to amyloid beta plaques in transgenic C57BL6 mouse hippocampus expressing APP Swedish mutant/PSEN1 at 370 KBq/100 ul after 1 hr by thioflavinS-staining method. Type of assay: tissue-based. The note with it: tested as the 18F-labelled form. The essentials:
as §1

Regarding `CNc1ccc(-c2nc3ccc(OCCOCCOCCF)cc3s2)cn1`, the result (in assay [1]; in the assay listed under Mus musculus [3]; in the assay filed under Mus musculus [4]; in the assay filed under Mus musculus [5]; in the assay listed under Mus musculus [6]) was Active. This compound also displayed a Ki in assay [2] of 9.3 nM.

Take `CNc1ccc(-c2nc3ccc(OCCF)cc3s2)cn1`: the outcome (in assay [1]; in the assay listed under Mus musculus [3]; in the assay listed under Mus musculus [4]; in the assay filed under Mus musculus [5]; in the assay filed under Mus musculus [6]) was Active. The compound further showed a Ki in assay [2] of 10.1 nM.
